Source: ChEMBL document CHEMBL1125911, “Synthesis and biological activity of new HMG-CoA reductase inhibitors. 3. Lactones of 6-phenoxy-3,5-dihydroxyhexanoic acids” (J Med Chem, 1991)

Tests used:
[1] = biological target: T1, 3-hydroxy-3-methylglutaryl-coenzyme A reductase (Rattus norvegicus, UniProt P51639); assay: In vitro inhibition of HMG-CoA reductase in solubilized rat liver.
T1 sequence (P51639 whole entry): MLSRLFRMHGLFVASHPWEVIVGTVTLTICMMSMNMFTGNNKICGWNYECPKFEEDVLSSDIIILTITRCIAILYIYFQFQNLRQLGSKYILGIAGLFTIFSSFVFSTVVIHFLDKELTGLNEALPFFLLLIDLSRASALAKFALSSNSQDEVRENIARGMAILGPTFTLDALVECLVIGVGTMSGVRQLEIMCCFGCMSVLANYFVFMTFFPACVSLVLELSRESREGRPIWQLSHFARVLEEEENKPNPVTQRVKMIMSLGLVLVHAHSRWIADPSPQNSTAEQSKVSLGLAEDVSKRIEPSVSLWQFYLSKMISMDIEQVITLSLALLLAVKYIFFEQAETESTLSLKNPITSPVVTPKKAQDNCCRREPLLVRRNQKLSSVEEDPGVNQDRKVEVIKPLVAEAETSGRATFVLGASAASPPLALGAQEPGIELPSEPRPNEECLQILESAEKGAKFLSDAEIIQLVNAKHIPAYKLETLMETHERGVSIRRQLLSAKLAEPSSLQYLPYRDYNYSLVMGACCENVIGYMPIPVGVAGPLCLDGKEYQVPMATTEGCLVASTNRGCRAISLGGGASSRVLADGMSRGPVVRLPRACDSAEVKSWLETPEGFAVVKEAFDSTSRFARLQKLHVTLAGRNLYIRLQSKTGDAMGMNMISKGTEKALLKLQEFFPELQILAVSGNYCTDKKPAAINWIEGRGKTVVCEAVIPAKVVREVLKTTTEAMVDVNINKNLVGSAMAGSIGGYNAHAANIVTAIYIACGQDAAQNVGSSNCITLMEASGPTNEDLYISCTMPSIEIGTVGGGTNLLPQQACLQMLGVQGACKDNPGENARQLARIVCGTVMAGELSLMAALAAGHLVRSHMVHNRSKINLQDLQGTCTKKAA

[2] = biological target: T2, 3-hydroxy-3-methylglutaryl-coenzyme A reductase (Rattus norvegicus) (UniProt P51639); assay: (§1) Inhibition of HMG-CoA reductase compared to mevinolin.
T2 sequence (whole entry): T1 sequence (P51639 whole entry)
How it was run: (§2)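 Solubilized, partially purified rat liver HMG-CoA reductase. IC50 from four or five inhibitor concentrations. Relative potency compared IC50 with mevinolin (set to 100), corrected for molecular weight.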

[3] = biological target: T3, 3-hydroxy-3-methylglutaryl-coenzyme A reductase (Homo sapiens, UniProt P04035); assay: Inhibition of the incorporation of sodium [14C]acetate into cholesterol in HEP G2 cells.; format: functional, cell-based, HepG2
T3 sequence (P04035 whole entry): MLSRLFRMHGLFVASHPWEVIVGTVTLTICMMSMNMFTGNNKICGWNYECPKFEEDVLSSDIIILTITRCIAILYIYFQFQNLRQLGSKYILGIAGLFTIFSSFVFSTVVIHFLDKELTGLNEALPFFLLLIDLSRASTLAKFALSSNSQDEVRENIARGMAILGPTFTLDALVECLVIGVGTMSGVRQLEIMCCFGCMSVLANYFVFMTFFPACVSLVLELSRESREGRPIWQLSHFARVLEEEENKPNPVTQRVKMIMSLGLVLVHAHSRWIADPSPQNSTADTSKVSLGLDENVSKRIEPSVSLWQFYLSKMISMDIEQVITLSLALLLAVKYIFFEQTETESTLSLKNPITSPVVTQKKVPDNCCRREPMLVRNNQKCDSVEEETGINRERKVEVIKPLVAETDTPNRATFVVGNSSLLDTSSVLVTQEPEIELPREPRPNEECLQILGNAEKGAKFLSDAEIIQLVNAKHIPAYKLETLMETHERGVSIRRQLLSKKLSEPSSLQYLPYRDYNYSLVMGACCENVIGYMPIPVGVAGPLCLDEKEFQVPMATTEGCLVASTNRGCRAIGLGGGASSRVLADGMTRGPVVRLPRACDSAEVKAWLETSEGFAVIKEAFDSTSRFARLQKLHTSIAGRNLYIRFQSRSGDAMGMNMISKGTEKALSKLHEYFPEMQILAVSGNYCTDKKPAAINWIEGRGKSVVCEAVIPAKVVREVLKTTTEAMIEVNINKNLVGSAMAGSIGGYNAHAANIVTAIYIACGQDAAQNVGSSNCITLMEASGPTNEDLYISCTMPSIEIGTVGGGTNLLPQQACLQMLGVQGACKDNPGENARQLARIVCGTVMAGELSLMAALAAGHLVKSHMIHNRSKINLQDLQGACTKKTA

[4] = biological target: T1, 3-hydroxy-3-methylglutaryl-coenzyme A reductase; assay: In vitro inhibition of solubilized HMG-CoA reductase in rat liver.
[5] = biological target: T4, 3-hydroxy-3-methylglutaryl-coenzyme A reductase (Homo sapiens) (UniProt P04035); assay: as §1; format: functional; how it was run: as §2
T4 sequence (whole entry): T3 sequence (P04035 whole entry)

Rattus norvegicus = organism: Rattus norvegicus; assay: Compound was tested for inhibition of microsomal lipid peroxidation and the potency relative to terbufucine was determined; format: functional
How it was run: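 Rat liver microsomes in 50 mM Tris-HCl pH 7.4 with 100 mM KCl and 6.0 mM MgCl2, final protein 0.4 mg/mL. Peroxidation was started with ADP (2 mM)/FeCl3 (10 μM) plus an NADPH-regenerating system. Incubation 30 min at 37 °C with shaking. Thiobarbituric acid reactive substances were read at 535 nm.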

Sus scrofa = organism: Sus scrofa; assay: In vitro inhibition of Cu2+ catalyzed LDL oxidation; format: functional
How it was run: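 Porcine plasma LDL isolated by sequential ultracentrifugation (density 1.019-1.063 g/mL), dialysed against PBS pH 7.4, then diluted to 0.1 mg/mL protein. Preincubated 1 h at 37 °C under N2 with compound in ethanol. Oxidised with 5 μM Cu2+ for 2 h at 37 °C in air. Fluorescence read at ex 365/em 430 nm.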

Structure (SMILES) | IC50 [1] [nM] | Relative potency [2] | other results
Cc1cc(C)c(OCC(O)C[C@@H](O)CC(=O)O)c(C(CC(C)C)c2ccc(F)cc2)c1 (stereo partly specified) | 140 | – | –
O=C(O)C[C@H](O)CC(O)COc1c(Cl)cc(Cl)cc1-c1ccccc1 (stereo partly specified) | 190 | 5 | –
CCC(C)(C)OC(=O)C(c1cc(C)cc(C)c1OCC(O)C[C@@H](O)CC(=O)O)C1CCCCC1 (stereo in doubt; 11s) [listing 1 of 2 here] | 500 | – | IC50 [3]: 1700 nM
CC(C)c1cc(-c2ccccc2)nc(-c2ccc(F)cc2)c1/C=C/[C@@H](O)C[C@@H](O)CC(=O)O | – | – | IC50 [4]: 3 nM
O=C(O)C[C@H](O)CC(O)COc1c(Cl)cc(Cl)cc1C(F)=C1CCCCC1 (stereo partly specified) | 95 | 9 | –
O=C(O)C[C@H](O)CC(O)COc1c(Cl)cc(Cl)cc1C(CCOc1ccc(F)cc1)c1ccc(F)cc1 (stereo partly specified) | 150 | 4 | –
O=C(O)C[C@H](O)CC(O)COc1c(Cl)cc(Cl)cc1C(=O)C1CCCCC1 (stereo partly specified) | 190 | 4 | –
CCC(C)(C)OC(=O)C(c1cc(C)cc(C)c1OCC(O)C[C@@H](O)CC(=O)O)C1CCCCC1 (stereo in doubt; 11r) [listing 1 of 2 here] | 60 | – | IC50 [3]: 12000 nM
Cc1cc(Cl)cc(CCCOc2ccc(F)cc2)c1OCC(O)C[C@@H](O)CC(=O)O (stereo partly specified) | 80 | 10 | –
CCC(C)(C)C(=O)NC(c1cc(C)cc(C)c1OCC(O)C[C@@H](O)CC(=O)O)C1CCCCC1 (stereo in doubt; 11w) [listing 1 of 2 here] | – | 2 | Relative potency [5]: < 1
Cc1cc(C)c(OCC2C[C@@H](O)CC(=O)O2)c(C(Cl)C2CCCCC2)c1 (stereo partly specified) | > 1000 | – | Relative potency [5]: < 1; IC50 [3]: 6500 nM
Cc1cc(-c2ccccc2)nc(-c2ccc(F)cc2)c1/C=C/[C@@H](O)C[C@@H](O)CC(=O)O | – | – | IC50 [4]: 38 nM
CC(C)c1cc(-c2ccccc2)cc(CC2CCCCC2)c1OCC(O)C[C@@H](O)CC(=O)O (stereo partly specified) | 400 | 2 | Relative potency [5]: 50; IC50 [3]: 100 nM
CCC(C)(C)C(=O)NC(c1cc(C)cc(C)c1OCC(O)C[C@@H](O)CC(=O)O)C1CCCCC1 (stereo in doubt; 11w) [listing 2 of 2 here] | 320 | – | IC50 [3]: 15000 nM
O=C(O)C[C@H](O)C[C@H](O)/C=C/c1c(Cl)cc(Cl)cc1-c1ccc(F)cc1 | – | – | IC50 [4]: 4.5 nM
COc1ccc(C(c2ccc(F)cc2)c2cc(C)cc(C)c2OCC(O)C[C@@H](O)CC(=O)O)cc1 (stereo partly specified) | 100 | – | –
CCC(C)(C)OC(=O)C(c1cc(C)cc(C)c1OCC(O)C[C@@H](O)CC(=O)O)C1CCCCC1 (stereo in doubt; 11r) [listing 2 of 2 here] | – | 12 | Relative potency [5]: < 1
CCC(C)(C)OC(=O)C(c1cc(C)cc(C)c1OCC(O)C[C@@H](O)CC(=O)O)C1CCCCC1 (stereo in doubt; 11s) [listing 2 of 2 here] | – | – | Relative potency [5]: 3
Cc1cc(Cl)cc(C(c2ccc(F)cc2)c2ccc(F)cc2)c1OCC(O)C[C@@H](O)CC(=O)O (stereo partly specified) | 70 | – | –
CCC(C)(C)C(=O)NC(c1cc(C)cc(C)c1OCC(O)C[C@@H](O)CC(=O)O)C1CCCCC1 (stereo in doubt; 11x) [listing 1 of 2 here] | 470 | – | IC50 [3]: 10000 nM
CC(C)c1c(OCC(O)C[C@@H](O)CC(=O)O)c(C(c2ccc(F)cc2)c2ccc(F)cc2)cc2ccccc12 (stereo partly specified) | 380 | 2 | Relative potency [5]: 2; IC50 [3]: 3500 nM
CC(C)(C)c1cc(C(C(=O)O)c2cc(C(C)(C)C)c(O)c(C(C)(C)C)c2)cc(C(C)(C)C)c1O [TERBUFICIN] | – | – | Relative potency (Rattus norvegicus): 100; IC50 (Sus scrofa): 110 nM

Structure (SMILES) | IC50 [1] [nM] | Relative potency [2] | other results
Cc1cc(C(c2ccc(F)c(C)c2)c2cc(Cl)cc(Cl)c2OCC(O)C[C@@H](O)CC(=O)O)ccc1F (stereo partly specified) | 1000 | – | –
O=C(O)C[C@H](O)CC(O)COc1c(Cl)cc(Cl)cc1C(F)(F)C1CCCCC1 (stereo partly specified) | 85 | – | Relative potency [5]: 2; IC50 [3]: 2500 nM
Cc1cc(Cl)cc(CC2CCCCC2)c1OCC(O)C[C@@H](O)CC(=O)O (stereo partly specified) | 75 | 12 | –
Cc1cccc(CCCOc2ccc(F)cc2)c1OCC(O)C[C@@H](O)CC(=O)O (stereo partly specified) | 250 | 3 | –
Cc1c(OCC(O)C[C@@H](O)CC(=O)O)c(C(c2ccc(F)cc2)c2ccc(F)cc2)cc2ccccc12 (stereo partly specified) | 900 | – | Relative potency [5]: < 1; IC50 [3]: 20000 nM
Cc1cc(C)c(OCC(O)C[C@@H](O)CC(=O)O)c(CC2CCCCC2)c1 (stereo partly specified) | 100 | 9 | –
Cc1cc(Cl)cc(CCCOc2ccc(Cl)cc2)c1OCC(O)C[C@@H](O)CC(=O)O (stereo partly specified) | 50 | 15 | –
O=C(O)C[C@H](O)CC(O)COc1c(Cl)cc(Cl)cc1CC1CCCCC1 (stereo partly specified) | 27 | 31 | –
Cc1cc(Cl)c(OCC(O)C[C@@H](O)CC(=O)O)c(C(c2ccc(F)c(C)c2)c2ccc(F)c(C)c2)c1 (stereo partly specified) | 270 | – | –
O=C(O)C[C@H](O)CC(O)COc1c(Cl)cc(Cl)cc1C(c1ccc(F)cc1)c1ccc(F)cc1 (stereo in doubt; 11pp) | 950 | – | –
CC(C)c1c(CCC(O)C[C@@H](O)CC(=O)O)c(-c2ccc(F)cc2)cn1-c1ccccc1 (stereo partly specified) | – | – | IC50 [4]: 3 nM
Cc1cc(C)c(OCC(O)C[C@@H](O)CC(=O)O)c(C(C)c2ccc(F)cc2)c1 (stereo partly specified) | 160 | – | –
Cc1nc2ccccc2c(-c2ccccc2)c1OCC(O)C[C@@H](O)CC(=O)O (stereo partly specified) | > 1000 | < 1 | Relative potency [5]: < 1; IC50 [3]: > 5000 nM
Cc1cc(C)c(OCC(O)C[C@@H](O)CC(=O)O)c(C(c2ccc(F)cc2)c2cccc(C(F)(F)F)c2)c1 (stereo partly specified) | 90 | – | –
CC(C)c1c(OCC(O)C[C@@H](O)CC(=O)O)c(-c2ccc(F)cc2)nc2ccccc12 (stereo partly specified) | 50 | 16 | Relative potency [5]: 20; IC50 [3]: 250 nM
O=C(O)C[C@H](O)CC(O)COc1c(CCCOc2ccc(F)cc2)cccc1C1CCCC1 (stereo partly specified) | > 1000 | < 1 | –
Cc1cc(C)c(OCC(O)C[C@@H](O)CC(=O)O)c(C(c2ccc(F)cc2)c2ccc(F)cc2)c1 (stereo partly specified) | 70 | – | –
O=C(O)C[C@H](O)CC(O)COc1c(CCCOc2ccc(F)cc2)cc(Cl)cc1C1CCCC1 (stereo partly specified) | > 1000 | < 1 | –
Cc1c(OCC(O)C[C@@H](O)CC(=O)O)c(-c2ccc(F)cc2)nc2ccccc12 (stereo partly specified) | 1000 | 1 | Relative potency [5]: < 1; IC50 [3]: > 5000 nM
CCC(C)(C)C(=O)NC(c1cc(C)cc(C)c1OCC(O)C[C@@H](O)CC(=O)O)C1CCCCC1 (stereo in doubt; 11x) [listing 2 of 2 here] | – | – | Relative potency [5]: < 1
O=C(O)C[C@H](O)CC(O)COc1cc(OCc2ccc(F)cc2)c(Cl)cc1Cl (stereo partly specified) | 260 | 3 | –
Cc1cc(C)c(OCC(O)C[C@@H](O)CC(=O)O)c(C(c2ccc(F)cc2)C2CCCCC2)c1 (stereo partly specified) | 95 | 8 | –
